In ChEMBL document CHEMBL4024792, “(N-Hydroxycarbonylbenylamino)quinolines as Selective Histone Deacetylase 6 Inhibitors Suppress Growth of Multiple Myeloma in Vitro and in Vivo” (J Med Chem, 2018):

Tests used:
[1] = molecular target: T1, Protein deacetylase HDAC6 (Homo sapiens) (UniProt Q9UBN7); experiment: Inhibition of HDAC6 in human U266 cells assessed as increase in acetylated tubulin level by immunoblot analysis relative to control; format: cell-based
T1 sequence (whole entry): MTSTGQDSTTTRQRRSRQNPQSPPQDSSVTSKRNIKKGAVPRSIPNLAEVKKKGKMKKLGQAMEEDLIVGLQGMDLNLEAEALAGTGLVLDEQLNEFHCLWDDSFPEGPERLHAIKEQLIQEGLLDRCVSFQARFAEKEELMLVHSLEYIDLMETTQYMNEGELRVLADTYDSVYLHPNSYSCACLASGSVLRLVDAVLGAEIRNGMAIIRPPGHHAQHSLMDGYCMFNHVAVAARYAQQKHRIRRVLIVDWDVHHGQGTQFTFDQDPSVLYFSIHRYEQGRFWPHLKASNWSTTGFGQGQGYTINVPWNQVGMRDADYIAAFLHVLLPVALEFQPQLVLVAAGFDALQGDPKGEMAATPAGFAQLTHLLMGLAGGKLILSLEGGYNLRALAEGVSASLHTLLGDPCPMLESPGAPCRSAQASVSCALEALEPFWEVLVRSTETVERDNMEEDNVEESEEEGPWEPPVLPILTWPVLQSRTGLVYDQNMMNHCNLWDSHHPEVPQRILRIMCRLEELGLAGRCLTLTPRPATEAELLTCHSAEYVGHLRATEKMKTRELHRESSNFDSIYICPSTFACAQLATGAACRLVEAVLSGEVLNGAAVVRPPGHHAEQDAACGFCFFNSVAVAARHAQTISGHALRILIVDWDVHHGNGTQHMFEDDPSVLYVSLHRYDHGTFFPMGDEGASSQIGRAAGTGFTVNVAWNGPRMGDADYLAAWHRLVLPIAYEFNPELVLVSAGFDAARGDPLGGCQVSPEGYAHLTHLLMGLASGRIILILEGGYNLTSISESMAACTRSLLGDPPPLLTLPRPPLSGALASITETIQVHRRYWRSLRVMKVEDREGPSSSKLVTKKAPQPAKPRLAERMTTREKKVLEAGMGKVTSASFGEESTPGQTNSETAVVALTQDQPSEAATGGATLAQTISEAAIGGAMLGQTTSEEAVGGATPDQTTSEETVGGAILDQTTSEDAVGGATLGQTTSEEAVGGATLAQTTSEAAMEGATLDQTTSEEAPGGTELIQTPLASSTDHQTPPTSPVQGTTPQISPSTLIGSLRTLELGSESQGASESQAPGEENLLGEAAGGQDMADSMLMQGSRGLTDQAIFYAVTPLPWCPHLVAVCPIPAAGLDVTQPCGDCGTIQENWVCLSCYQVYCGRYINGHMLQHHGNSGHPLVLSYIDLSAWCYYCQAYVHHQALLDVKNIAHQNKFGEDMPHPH
Outline: (§1)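 Multiple myeloma cells harvested in Tris-HCl lysis buffer (pH 7.4) with protease and phosphatase inhibitors, then centrifuged 17,000 g for 30 min at 4 °C. Lysates immunoblotted with specific antibodies for acetylated α-tubulin. Signal detected by ECL on film.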

[2] = molecular target: T1, Protein deacetylase HDAC6 (Homo sapiens); experiment: Inhibition of HDAC6 in human NCI-H929 cells assessed as increase in acetylated tubulin level by immunoblot analysis relative to control; format: cell-based; outline: as §1
Histone deacetylase 8 = molecular target: T2, Histone deacetylase 8 (Homo sapiens, UniProt Q9BY41); experiment: Inhibition of recombinant human C-terminal His-tagged/N-terminal Strep2-tagged HDAC8 (1 to 377 residues) expressed in insect cells using RHK-K(Ac)-AMC as substrate after 60 mins by fluorescence assay
T2 sequence (Q9BY41 whole entry): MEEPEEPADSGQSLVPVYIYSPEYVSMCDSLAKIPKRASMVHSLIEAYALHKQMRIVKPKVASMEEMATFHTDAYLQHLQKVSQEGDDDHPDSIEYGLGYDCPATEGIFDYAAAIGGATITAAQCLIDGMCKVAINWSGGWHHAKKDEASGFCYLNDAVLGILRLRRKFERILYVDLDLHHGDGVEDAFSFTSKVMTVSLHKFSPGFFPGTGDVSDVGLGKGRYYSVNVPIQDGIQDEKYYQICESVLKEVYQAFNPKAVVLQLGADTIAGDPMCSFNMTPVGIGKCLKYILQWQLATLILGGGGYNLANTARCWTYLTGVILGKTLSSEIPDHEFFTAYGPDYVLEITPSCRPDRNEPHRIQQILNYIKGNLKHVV

[3] = molecular target: T3, Protein deacetylase HDAC6 (Homo sapiens, UniProt Q9UBN7); experiment: Inhibition of full length recombinant human N-terminal GST-tagged HDAC6 expressed in baculovirus infected insect cells using RHK-K(Ac)-AMC as substrate after 90 mins by fluorescence assay
T3 sequence (Q9UBN7 whole entry): T1 sequence (whole entry)

[4] = molecular target: Histone deacetylase 3/Nuclear receptor corepressor 2 (HDAC3/NCoR2) (Homo sapiens, UniProt O15379); experiment: Inhibition of full length recombinant human C-terminal His-tagged HDAC3/N-terminal GST-tagged NCOR2 (395 to 489 residues) expressed in insect cells using RHK-K(Ac)-AMC as substrate after 60 mins by fluorescence assay
RPMI-8226 = experiment: Antiproliferative activity against human RPMI8226 cells after 48 hrs by SRB assay; format: functional; details: RPMI-8226, 48 h
Outline: (§2)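 Cells were exposed to test compounds at the indicated concentrations for 48 h. They were then fixed with 10% trichloroacetic acid, stained 30 min with 0.4% SRB in 1% AcOH, and washed with 1% AcOH. Bound dye was solubilized in 10 mM Tris base and OD read at 510 nm. Lines cultured in RPMI 1640 with 20% FBS and penicillin/streptomycin, 37°C, 5% CO2.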

Histone deacetylase 4 = Histone deacetylase 4 (Homo sapiens, UniProt P56524); experiment: Inhibition of recombinant human C-terminal His-tagged/N-terminal GST-tagged HDAC4 (627 to 1084 residues) expressed in insect cells using Boc-K(Ac)-AMC as substrate after 60 mins by fluorescence assay
Sequence of Histone deacetylase 4 (P56524 whole entry, the tested form may be a part): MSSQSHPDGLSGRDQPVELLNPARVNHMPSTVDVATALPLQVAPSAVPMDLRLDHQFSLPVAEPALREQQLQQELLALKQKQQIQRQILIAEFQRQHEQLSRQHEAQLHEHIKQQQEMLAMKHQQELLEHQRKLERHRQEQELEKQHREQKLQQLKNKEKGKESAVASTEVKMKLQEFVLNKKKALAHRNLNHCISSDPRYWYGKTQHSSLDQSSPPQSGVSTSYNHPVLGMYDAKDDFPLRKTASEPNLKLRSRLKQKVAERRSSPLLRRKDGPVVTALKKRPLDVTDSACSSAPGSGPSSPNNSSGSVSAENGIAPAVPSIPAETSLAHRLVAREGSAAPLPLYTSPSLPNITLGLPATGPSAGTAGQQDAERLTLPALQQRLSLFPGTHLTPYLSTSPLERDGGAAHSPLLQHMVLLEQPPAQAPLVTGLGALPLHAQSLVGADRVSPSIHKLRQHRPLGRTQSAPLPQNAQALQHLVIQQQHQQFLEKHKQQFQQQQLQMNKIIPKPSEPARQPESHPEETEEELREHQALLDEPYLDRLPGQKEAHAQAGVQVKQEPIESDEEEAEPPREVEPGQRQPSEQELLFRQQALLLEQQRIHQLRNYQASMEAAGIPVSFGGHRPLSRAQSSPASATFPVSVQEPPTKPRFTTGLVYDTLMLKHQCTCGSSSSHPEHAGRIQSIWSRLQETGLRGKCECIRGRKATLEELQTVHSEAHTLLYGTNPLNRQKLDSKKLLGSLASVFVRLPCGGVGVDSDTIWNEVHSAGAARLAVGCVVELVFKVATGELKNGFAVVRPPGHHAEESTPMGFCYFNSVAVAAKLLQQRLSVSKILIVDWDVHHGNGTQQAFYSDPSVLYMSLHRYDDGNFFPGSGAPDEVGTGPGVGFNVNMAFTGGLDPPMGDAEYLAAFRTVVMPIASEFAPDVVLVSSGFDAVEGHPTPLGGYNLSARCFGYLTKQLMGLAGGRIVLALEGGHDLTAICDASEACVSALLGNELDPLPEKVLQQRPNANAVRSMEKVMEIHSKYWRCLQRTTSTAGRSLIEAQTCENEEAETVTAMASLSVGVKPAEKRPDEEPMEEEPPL

Histone deacetylase 9 = Histone deacetylase 9 (Homo sapiens, UniProt Q9UKV0); experiment: Inhibition of HDAC9 (unknown origin)
Sequence of Histone deacetylase 9 (Q9UKV0 whole entry): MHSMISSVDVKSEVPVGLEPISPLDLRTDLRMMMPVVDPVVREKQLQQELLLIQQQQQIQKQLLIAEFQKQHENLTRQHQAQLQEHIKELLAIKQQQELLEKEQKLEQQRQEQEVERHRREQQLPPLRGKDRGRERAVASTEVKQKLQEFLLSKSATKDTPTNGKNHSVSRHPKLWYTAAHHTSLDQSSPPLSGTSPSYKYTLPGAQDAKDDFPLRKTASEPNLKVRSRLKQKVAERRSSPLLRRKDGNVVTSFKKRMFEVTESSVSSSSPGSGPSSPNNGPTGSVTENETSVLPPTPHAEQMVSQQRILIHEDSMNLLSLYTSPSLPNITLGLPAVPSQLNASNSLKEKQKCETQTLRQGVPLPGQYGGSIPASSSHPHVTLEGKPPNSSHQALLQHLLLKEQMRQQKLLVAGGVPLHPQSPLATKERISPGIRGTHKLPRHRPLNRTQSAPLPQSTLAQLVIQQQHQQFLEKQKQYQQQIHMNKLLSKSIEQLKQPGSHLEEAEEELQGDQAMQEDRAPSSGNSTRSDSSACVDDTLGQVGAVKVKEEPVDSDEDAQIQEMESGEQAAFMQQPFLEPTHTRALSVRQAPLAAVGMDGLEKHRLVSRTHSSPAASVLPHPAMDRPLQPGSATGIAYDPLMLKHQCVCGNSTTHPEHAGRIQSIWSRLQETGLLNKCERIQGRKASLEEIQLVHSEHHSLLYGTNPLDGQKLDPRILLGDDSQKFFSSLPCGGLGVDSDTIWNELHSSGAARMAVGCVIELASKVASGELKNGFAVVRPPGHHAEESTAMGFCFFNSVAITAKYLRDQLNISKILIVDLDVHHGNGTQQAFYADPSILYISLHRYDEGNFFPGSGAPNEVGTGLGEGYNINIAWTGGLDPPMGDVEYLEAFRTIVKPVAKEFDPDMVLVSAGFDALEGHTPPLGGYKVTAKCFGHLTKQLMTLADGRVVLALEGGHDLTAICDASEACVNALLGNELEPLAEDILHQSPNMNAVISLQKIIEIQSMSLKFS

Histone deacetylase 2 = Histone deacetylase 2 (Homo sapiens, UniProt Q92769); experiment: Inhibition of full length recombinant human C-terminal GST-tagged HDAC2 expressed in baculovirus infected insect cells using RHK-K(Ac)-AMC as substrate after 60 mins by fluorescence assay
Sequence of Histone deacetylase 2 (Q92769 whole entry, the tested form may be a part): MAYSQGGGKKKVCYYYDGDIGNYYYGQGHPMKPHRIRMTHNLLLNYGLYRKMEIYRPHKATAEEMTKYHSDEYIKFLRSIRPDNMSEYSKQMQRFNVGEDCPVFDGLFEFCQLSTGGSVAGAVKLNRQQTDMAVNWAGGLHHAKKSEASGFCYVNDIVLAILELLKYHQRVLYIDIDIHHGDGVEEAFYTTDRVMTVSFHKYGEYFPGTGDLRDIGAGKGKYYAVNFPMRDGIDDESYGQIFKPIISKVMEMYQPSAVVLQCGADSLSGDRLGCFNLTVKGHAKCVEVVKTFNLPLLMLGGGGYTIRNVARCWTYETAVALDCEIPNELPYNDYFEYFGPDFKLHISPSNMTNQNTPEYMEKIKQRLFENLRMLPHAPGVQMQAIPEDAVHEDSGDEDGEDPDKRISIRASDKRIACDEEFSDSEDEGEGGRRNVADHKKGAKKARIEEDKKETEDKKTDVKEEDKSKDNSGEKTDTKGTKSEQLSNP

Histone deacetylase 5 = Histone deacetylase 5 (Homo sapiens, UniProt Q9UQL6); experiment: Inhibition of recombinant human C-terminal His-tagged HDAC5 (656 to 1122 residues) expressed in insect cells using Boc-K(Ac)-AMC as substrate after 60 mins by fluorescence assay
Sequence of Histone deacetylase 5 (Q9UQL6 whole entry, the tested form may be a part): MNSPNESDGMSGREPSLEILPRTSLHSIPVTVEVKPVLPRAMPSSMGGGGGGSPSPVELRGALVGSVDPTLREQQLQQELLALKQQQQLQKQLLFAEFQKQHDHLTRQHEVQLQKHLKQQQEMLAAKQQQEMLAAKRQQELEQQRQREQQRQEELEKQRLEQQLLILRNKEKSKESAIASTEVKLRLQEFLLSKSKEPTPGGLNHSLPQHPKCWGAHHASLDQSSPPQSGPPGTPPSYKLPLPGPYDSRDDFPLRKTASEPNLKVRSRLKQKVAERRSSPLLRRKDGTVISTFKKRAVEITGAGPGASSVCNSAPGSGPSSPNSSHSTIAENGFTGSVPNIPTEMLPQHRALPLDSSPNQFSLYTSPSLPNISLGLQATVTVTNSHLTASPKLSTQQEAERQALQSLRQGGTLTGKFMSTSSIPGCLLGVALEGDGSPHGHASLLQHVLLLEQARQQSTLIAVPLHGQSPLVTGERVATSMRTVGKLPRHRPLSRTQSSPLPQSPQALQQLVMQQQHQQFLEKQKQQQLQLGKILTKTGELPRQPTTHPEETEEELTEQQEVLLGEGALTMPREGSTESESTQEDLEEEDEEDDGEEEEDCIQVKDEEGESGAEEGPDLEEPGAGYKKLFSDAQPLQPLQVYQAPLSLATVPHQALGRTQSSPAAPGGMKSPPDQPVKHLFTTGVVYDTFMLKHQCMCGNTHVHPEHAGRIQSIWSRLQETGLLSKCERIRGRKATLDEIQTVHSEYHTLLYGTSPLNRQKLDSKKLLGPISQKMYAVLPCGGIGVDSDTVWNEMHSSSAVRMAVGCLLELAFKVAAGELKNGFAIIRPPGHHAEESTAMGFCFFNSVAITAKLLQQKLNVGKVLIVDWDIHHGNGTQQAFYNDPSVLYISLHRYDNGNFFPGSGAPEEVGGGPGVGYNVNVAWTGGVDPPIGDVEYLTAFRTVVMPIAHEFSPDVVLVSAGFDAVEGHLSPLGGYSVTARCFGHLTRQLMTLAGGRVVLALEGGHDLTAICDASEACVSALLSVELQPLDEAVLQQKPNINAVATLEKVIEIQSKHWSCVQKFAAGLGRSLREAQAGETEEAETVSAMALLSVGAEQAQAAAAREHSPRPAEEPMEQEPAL

U-266 = experiment: Antiproliferative activity against human U266 cells after 48 hrs by SRB assay; format: functional; details: U-266, 48 h; outline: as §2

Row | inhibition [1] | inhibition [2] | IC50 (Histone deacetylase 8) | IC50 [3] | IC50 [4] | GI50 (RPMI-8226) | IC50 (Histone deacetylase 4) | IC50 (Histone deacetylase 9) | IC50 (Histone deacetylase 2) | IC50 (Histone deacetylase 5) | Compound | GI50 (U-266)
1 | Dose-dependent effect | Dose-dependent effect | 1.19 µM | 0.000291 µM | 7.75 µM | 7.49 µM | 4.44 µM | 1.53 µM | 12.5 µM | 3.11 µM | O=C(NO)c1ccc(CNc2cccc3cccnc23)cc1 | 40.6 µM
2 | Dose-dependent effect | Dose-dependent effect | 0.636 µM | 0.000795 µM | 5.48 µM | 11 µM | 4.82 µM | 1.92 µM | 8.61 µM | 2.25 µM | O=C(NO)c1ccc(CNc2cccc3ncccc23)cc1 | 28.4 µM
